For orientation: IC50 means the point on the concentration scale where inhibition reaches its midpoint. A higher IC50 goes with weaker potency in that assay.

The source of these data is ChEMBL document CHEMBL1155055, “Novel aminopeptidase N inhibitors derived from 1,3,4-thiadiazole scaffold” (Bioorg Med Chem, 2008).

The target in experiment [1] is 72 kDa type IV collagenase (Homo sapiens, UniProt P08253). Description: Inhibition of MMP2. Put shortly: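 Gelatinase (MMP-2), substrate and inhibitor in 50 mmol/L sodium borate pH 8.5, 30 min at 37 °C; then 0.03% TNBS added, further 20 min incubation; absorbance read at 450 nm.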
A further experiment deals with T1, Aminopeptidase N (Sus scrofa, UniProt P15145).
T1 sequence (P15145 whole entry): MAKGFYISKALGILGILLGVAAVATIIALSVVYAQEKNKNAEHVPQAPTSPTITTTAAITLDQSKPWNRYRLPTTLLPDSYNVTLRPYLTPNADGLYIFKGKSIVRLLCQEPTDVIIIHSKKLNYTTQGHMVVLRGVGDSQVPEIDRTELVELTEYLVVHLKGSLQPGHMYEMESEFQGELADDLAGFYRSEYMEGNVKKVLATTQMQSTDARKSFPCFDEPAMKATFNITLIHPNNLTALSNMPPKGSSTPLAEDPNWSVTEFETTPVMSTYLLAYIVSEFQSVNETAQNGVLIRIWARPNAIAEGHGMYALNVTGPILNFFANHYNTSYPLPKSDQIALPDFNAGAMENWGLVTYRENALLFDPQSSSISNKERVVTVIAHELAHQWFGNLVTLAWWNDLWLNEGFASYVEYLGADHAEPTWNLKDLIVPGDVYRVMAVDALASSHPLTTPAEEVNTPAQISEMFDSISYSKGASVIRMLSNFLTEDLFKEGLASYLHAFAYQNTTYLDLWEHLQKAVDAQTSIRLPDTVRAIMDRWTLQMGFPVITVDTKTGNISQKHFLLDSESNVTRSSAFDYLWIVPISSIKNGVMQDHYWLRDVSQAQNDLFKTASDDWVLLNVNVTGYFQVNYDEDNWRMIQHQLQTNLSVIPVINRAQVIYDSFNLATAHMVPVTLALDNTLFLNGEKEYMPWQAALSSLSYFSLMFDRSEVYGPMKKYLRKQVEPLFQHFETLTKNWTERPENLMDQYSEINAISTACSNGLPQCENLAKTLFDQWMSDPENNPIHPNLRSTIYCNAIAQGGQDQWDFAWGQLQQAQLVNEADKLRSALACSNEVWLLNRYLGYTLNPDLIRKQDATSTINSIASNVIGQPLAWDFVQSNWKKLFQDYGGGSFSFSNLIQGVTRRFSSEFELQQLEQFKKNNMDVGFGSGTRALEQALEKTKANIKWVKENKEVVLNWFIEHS
Put plainly: Inhibition of pig kidney microsomes aminopeptidase N.

Activity calls are given as the source filed them. No cut-off for these calls is given here.

For `COc1ccc(/C=C/C(=O)N[C@H](C)C(=O)Nc2nnc(-c3ccc([N+](=O)[O-])cc3)s2)cc1`, the IC50 in experiment [1] was 297 µM; against Aminopeptidase N, 44.6 µM.

For the molecule `C[C@@H](NC(=O)/C=C/c1ccccc1)C(=O)Nc1nnc(-c2ccc(Br)cc2)s1`, the result in experiment [1] was inactive. This molecule also registered an IC50 at Aminopeptidase N of 115 µM.

With `C[C@@H](NC(=O)/C=C/c1ccccc1)C(=O)Nc1nnc(-c2ccc(F)cc2)s1`, the outcome in experiment [1] was inactive. On Aminopeptidase N, the IC50 is 183 µM.

Regarding `C[C@@H](NC(=O)/C=C/c1ccccc1)C(=O)Nc1nnc(-c2ccc([N+](=O)[O-])cc2)s1`, in experiment [1], the outcome was inactive. Moreover, on Aminopeptidase N, the IC50 is 84.7 µM.

For the molecule `COc1ccc(/C=C/C(=O)N[C@H](C)C(=O)Nc2nnc(-c3ccc(OC)cc3)s2)cc1`, the outcome in experiment [1] was inactive. For the same molecule, half-maximal inhibition against Aminopeptidase N (IC50) required 78.5 µM.

As to `Cc1ccc(-c2nnc(NC(=O)[C@@H](C)NC(=O)/C=C/c3ccc(O)cc3)s2)cc1`, in experiment [1], the result was inactive. The molecule also registered an IC50 on Aminopeptidase N of 127 µM.

With `Cc1ccc(-c2nnc(NC(=O)[C@@H](C)NC(=O)/C=C/c3ccccc3)s2)cc1`, in experiment [1], the outcome was inactive. Besides, the IC50 against Aminopeptidase N worked out at 206 µM.

For `C[C@@H](NC(=O)/C=C/c1ccc(O)cc1)C(=O)Nc1nnc(-c2ccc(Cl)cc2)s1`, the outcome in experiment [1] was inactive. For the same molecule, the concentration for half-maximal inhibition (IC50) against Aminopeptidase N worked out at 105 µM.

`COc1ccc(/C=C/C(=O)N[C@H](C)C(=O)Nc2nnc(-c3ccc(C)cc3)s2)cc1`: the result in experiment [1] was inactive. In addition, the IC50 against Aminopeptidase N was 141 µM.

Consider `COc1ccc(/C=C/C(=O)N[C@H](C)C(=O)Nc2nnc(-c3ccccc3)s2)cc1`, for which, in experiment [1], the result was inactive. Besides, the IC50 on Aminopeptidase N was 131 µM.

As to `C[C@@H](NC(=O)/C=C/c1ccc(O)cc1)C(=O)Nc1nnc(-c2ccc(Br)cc2)s1`, the outcome in experiment [1] was inactive. Moreover, on Aminopeptidase N, the IC50 came out at 35.3 µM.

With `C[C@@H](NC(=O)/C=C/c1ccc(O)cc1)C(=O)Nc1nnc(-c2ccccc2)s1`, in experiment [1], the result was inactive. This molecule registered an IC50 against Aminopeptidase N of 124 µM.

With `COc1ccc(/C=C/C(=O)N[C@H](C)C(=O)Nc2nnc(-c3ccc(F)cc3)s2)cc1`, in experiment [1], the outcome was inactive. This molecule also gave an IC50 at Aminopeptidase N of 90.7 µM.

In the case of `COc1ccc(-c2nnc(NC(=O)[C@@H](C)NC(=O)/C=C/c3ccc(O)cc3)s2)cc1`, the outcome in experiment [1] was inactive. Further, on Aminopeptidase N, the IC50 was found to be 68.8 µM.

For the molecule `C[C@@H](NC(=O)/C=C/c1ccccc1)C(=O)Nc1nnc(-c2ccc(Cl)cc2)s1`, the outcome in experiment [1] was inactive. Further, half-maximal inhibition against Aminopeptidase N (IC50) was put at 153 µM.

`COc1ccc(/C=C/C(=O)N[C@H](C)C(=O)Nc2nnc(-c3ccc(Br)cc3)s2)cc1`: in experiment [1], the outcome was inactive. Also, the IC50 on Aminopeptidase N came to 108 µM.

Turning to `C[C@@H](NC(=O)/C=C/c1ccc(O)cc1)C(=O)Nc1nnc(-c2ccc([N+](=O)[O-])cc2)s1`, the result in experiment [1] was inactive. On Aminopeptidase N, this molecule displayed an IC50 of 54.1 µM.

In the case of `COc1ccc(-c2nnc(NC(=O)[C@@H](C)NC(=O)/C=C/c3ccccc3)s2)cc1`, the result in experiment [1] was inactive. Moreover, half-maximal inhibition on Aminopeptidase N (IC50) required 31.4 µM.

Take `C[C@@H](NC(=O)/C=C/c1ccccc1)C(=O)Nc1nnc(-c2ccccc2)s1`: in experiment [1], the result was inactive. This molecule registered an IC50 at Aminopeptidase N of 216 µM.

As to `CC(C)C[C@H](NC(=O)[C@@H](O)[C@H](N)Cc1ccccc1)C(=O)O` [UBENIMEX], the IC50 in experiment [1] was 9.5 µM.

As to `C[C@@H](NC(=O)/C=C/c1ccc(O)cc1)C(=O)Nc1nnc(-c2ccc(F)cc2)s1`, in experiment [1], the outcome was inactive. Moreover, the IC50 against Aminopeptidase N was found to be 115 µM.

Turning to `COc1ccc(/C=C/C(=O)N[C@H](C)C(=O)Nc2nnc(-c3ccc(Cl)cc3)s2)cc1`, the result in experiment [1] was inactive. The molecule further registered an IC50 against Aminopeptidase N of 135 µM.
